Test results reported in ChEMBL document CHEMBL1799971, “Bivalent dopamine D2 receptor ligands: synthesis and binding properties” (J Med Chem, 2011).
Activity calls are given as the source filed them. No cut-off for these calls is given here.

How the values were obtained:
D(1A) dopamine receptor = D(1A) dopamine receptor (Sus scrofa, UniProt P50130); assay: Displacement of [3H]SCH23390 from D1 receptor from porcine cerebral cortex homogenates; format: tissue-based
In short: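 Porcine cerebral cortex homogenate membranes at 40–60 μg/mL protein (Lowry, BSA standard). Competition curves were fitted to a sigmoid by nonlinear regression, with log EC50 and Hill coefficient as free parameters.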

D(2) dopamine receptor [1] = target: T1, D(2) dopamine receptor (Homo sapiens, UniProt P14416); assay: Displacement of [3H]spiperone from human D2short receptor expressed in CHO cells; format: cell-based
D(2) dopamine receptor [2] = target: T1, D(2) dopamine receptor; assay: Displacement of [3H]spiperone from human D2long receptor expressed in CHO cells
D(4) dopamine receptor = target: T2, D(4) dopamine receptor (Homo sapiens, UniProt P21917); assay: Displacement of [3H]spiperone from human D4.4 receptor expressed in CHO cells; format: cell-based
T2 sequence (P21917 whole entry): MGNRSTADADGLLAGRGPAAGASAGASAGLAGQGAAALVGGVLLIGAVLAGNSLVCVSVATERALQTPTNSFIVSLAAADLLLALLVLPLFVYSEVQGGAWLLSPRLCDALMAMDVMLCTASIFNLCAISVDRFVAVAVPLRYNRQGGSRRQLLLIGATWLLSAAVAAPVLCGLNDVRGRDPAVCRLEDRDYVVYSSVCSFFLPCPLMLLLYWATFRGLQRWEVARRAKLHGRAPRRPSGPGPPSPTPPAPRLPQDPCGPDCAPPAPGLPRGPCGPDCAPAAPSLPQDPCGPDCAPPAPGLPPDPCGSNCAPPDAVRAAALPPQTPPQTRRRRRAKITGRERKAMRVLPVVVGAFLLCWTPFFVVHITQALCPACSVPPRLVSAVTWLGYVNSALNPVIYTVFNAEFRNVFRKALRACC

D(3) dopamine receptor = D(3) dopamine receptor (Homo sapiens, UniProt P35462); assay: Displacement of [3H]spiperone from human D3 receptor expressed in CHO cells; format: cell-based
Homo sapiens = organism: Homo sapiens; assay: Selectivity ratio of Ki for human D4.4 receptor to Ki for human D3 receptor
D(2) dopamine receptor [3] = target: T1, D(2) dopamine receptor; assay: Displacement of [3H]spiperone from human D2 receptor expressed in CHO cells assessed as dissociation half life; format: cell-based
D(2) dopamine receptor [4] = target: T1, D(2) dopamine receptor; assay: Antagonist activity at human D2long receptor expressed in CHO10001 cells assessed as inhibition of agonist-stimulated [3H]thymidine incorporation into cells by mitogenesis assay; format: functional, cell-based
D(2) dopamine receptor [5] = target: T1, D(2) dopamine receptor; assay: Displacement of [3H]spiperone from human D2short receptor expressed in CHO cells in presence of 100 mM sodium chloride; format: cell-based
In short: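 Buffer was 50 mM Tris, 1.0 mM EDTA, 5.0 mM MgCl2, 100 μg/mL bacitracin and 5 μg/mL soybean trypsin inhibitor, pH 7.4, plus NaCl at a final 100 mM. Curves were fitted by sigmoidal nonlinear regression with a free Hill coefficient.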

Chain of D(3) dopamine receptor (P35462 whole entry): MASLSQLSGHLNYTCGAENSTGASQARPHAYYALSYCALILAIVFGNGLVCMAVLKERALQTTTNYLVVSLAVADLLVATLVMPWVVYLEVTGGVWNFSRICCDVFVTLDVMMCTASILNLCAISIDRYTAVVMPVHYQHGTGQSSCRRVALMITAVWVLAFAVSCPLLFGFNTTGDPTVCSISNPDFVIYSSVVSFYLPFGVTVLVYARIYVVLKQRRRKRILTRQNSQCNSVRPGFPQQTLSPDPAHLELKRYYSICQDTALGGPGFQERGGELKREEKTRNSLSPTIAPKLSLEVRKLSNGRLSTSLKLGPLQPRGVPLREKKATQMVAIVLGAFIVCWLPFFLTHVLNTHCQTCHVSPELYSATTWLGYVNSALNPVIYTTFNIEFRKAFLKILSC
Chain of D(1A) dopamine receptor (P50130 whole entry): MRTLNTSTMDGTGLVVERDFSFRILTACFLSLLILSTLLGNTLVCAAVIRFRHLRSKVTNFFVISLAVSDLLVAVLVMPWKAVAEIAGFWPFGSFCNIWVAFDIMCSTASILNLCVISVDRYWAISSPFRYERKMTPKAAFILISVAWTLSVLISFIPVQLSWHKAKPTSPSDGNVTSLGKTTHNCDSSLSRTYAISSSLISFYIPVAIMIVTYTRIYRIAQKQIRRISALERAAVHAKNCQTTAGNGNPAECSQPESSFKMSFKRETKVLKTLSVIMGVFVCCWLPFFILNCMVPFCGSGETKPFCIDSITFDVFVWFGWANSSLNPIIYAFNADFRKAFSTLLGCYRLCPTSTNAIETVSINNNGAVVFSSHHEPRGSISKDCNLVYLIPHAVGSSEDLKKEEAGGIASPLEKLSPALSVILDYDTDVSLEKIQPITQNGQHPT
T1 sequence (P14416 whole entry): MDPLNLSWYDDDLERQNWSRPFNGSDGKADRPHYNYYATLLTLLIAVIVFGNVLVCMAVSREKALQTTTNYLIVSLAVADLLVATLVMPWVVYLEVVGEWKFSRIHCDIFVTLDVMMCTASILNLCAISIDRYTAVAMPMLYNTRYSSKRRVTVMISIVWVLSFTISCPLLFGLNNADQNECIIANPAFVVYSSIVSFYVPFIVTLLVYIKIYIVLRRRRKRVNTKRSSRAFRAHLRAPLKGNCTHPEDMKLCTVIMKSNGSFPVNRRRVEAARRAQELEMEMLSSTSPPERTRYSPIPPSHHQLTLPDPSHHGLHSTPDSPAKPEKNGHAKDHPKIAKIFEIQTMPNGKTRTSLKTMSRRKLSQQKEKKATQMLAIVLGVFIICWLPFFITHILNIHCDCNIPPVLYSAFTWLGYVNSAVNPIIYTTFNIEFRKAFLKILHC

| SMILES | Ki (D(1A) dopamine receptor) | Ki (D(2) dopamine receptor [1]) | Ki (D(2) dopamine receptor [2]) | Ki (D(4) dopamine receptor) | Ki (D(3) dopamine receptor) | Ratio Ki (Homo sapiens) | T1/2 (D(2) dopamine receptor [3]) | inhibition (D(2) dopamine receptor [4]) | Ki (D(2) dopamine receptor [5]) |
| --- | --- | --- | --- | --- | --- | --- | --- | --- | --- |
| COc1cc(CN2CCN(c3ccccc3OC)CC2)ccc1OCCCCc1cn(CCCCCCCCCCn2cc(CCCCOc3ccc(CN4CCN(c5ccccc5OC)CC4)cc3OC)nn2)nn1 | 0.3 µM | 0.0082 µM | 0.017 µM | 0.011 µM | 0.074 µM |  |  |  |  |
| COc1cc(CN2CCN(c3ccccc3OC)CC2)ccc1OCCCc1cn(CCCCCCCCn2cc(CCCOc3ccc(CN4CCN(C5CCCCC5)CC4)cc3OC)nn2)nn1 | 0.48 µM |  |  | 0.019 µM |  |  |  |  |  |
| CCCCn1cc(COc2ccc(CN3CCN(c4ccccc4OC)CC3)cc2OC)nn1 | 2.3 µM | 0.07 µM | 0.063 µM | 0.0033 µM | 0.32 µM | 80 |  |  |  |
| CCCCn1cc(CCCOc2ccc(CN3CCN(c4ccccc4OC)CC3)cc2OC)nn1 | 1.5 µM |  |  | 0.0072 µM |  | 80 | 2 h | Active | 0.035 µM |
| COc1cc(CN2CCN(c3ccccc3OC)CC2)ccc1OCc1cn(CCOCCOCCn2cc(COc3ccc(CN4CCN(c5ccccc5OC)CC4)cc3OC)nn2)nn1 | 0.39 µM | 0.0034 µM | 0.0033 µM | 0.0068 µM | 0.036 µM |  |  |  |  |
| COc1cc(CN2CCN(c3ccccc3OC)CC2)ccc1OCCCc1cn(CCOCCOCCn2cc(CCCOc3ccc(CN4CCN(c5ccccc5OC)CC4)cc3OC)nn2)nn1 | 0.22 µM | 0.0037 µM | 0.0028 µM | 0.012 µM | 0.061 µM |  |  |  |  |
| COc1cc(CN2CCN(C)CC2)ccc1OCCCc1cn(CCCCCCCCn2cc(CCCOc3ccc(CN4CCN(c5ccccc5OC)CC4)cc3OC)nn2)nn1 | 0.98 µM |  |  | 0.012 µM |  |  |  |  |  |
| COc1cc(CN2CCN(c3ccccc3OC)CC2)ccc1OCCCc1cn(CCCCCCCCCCn2cc(CCCOc3ccc(CN4CCN(c5ccccc5OC)CC4)cc3OC)nn2)nn1 | 0.25 µM | 0.017 µM | 0.023 µM | 0.019 µM | 0.096 µM |  |  |  |  |
| COc1cc(CN2CCN(c3ccccc3OC)CC2)ccc1OCCCc1cn(CCOCCOCCOCCn2cc(CCCOc3ccc(CN4CCN(c5ccccc5OC)CC4)cc3OC)nn2)nn1 | 0.27 µM | 0.0062 µM | 0.0048 µM | 0.019 µM | 0.072 µM |  |  |  |  |
| CCOCCn1cc(COc2ccc(CN3CCN(c4ccccc4OC)CC3)cc2OC)nn1 | 3.8 µM | 0.1 µM | 0.068 µM | 0.0084 µM | 0.44 µM |  |  |  |  |
| COc1cc(CN2CCN(c3ccccc3OC)CC2)ccc1OCCCc1cn(CCCCCCCCn2cc(CCCOc3ccc(CN4CCN(c5ccccc5OC)CC4)cc3OC)nn2)nn1 | 0.22 µM |  |  | 0.015 µM |  | 5 | 2.17 h | Active | 0.012 µM |
| CCCCn1cc(CCCCOc2ccc(CN3CCN(c4ccccc4OC)CC3)cc2OC)nn1 | 2.5 µM | 0.067 µM | 0.052 µM | 0.013 µM | 0.59 µM |  |  |  |  |
| CCCc1cn(CCCCCCCCn2cc(CCCOc3ccc(CN4CCN(c5ccccc5OC)CC4)cc3OC)nn2)nn1 | 0.4 µM | 0.032 µM | 0.036 µM | 0.014 µM | 0.23 µM |  |  |  |  |
| CCOCCn1cc(CCCOc2ccc(CN3CCN(c4ccccc4OC)CC3)cc2OC)nn1 | 0.87 µM | 0.016 µM | 0.018 µM | 0.0064 µM | 0.25 µM |  |  |  |  |
| COc1cc(CN2CCN(c3ccccc3OC)CC2)ccc1OCc1cn(CCCCCCCCn2cc(COc3ccc(CN4CCN(c5ccccc5OC)CC4)cc3OC)nn2)nn1 | 0.21 µM | 0.025 µM | 0.016 µM | 0.0054 µM | 0.031 µM | 5 |  |  |  |
